Assay results as given in ChEMBL document CHEMBL1921722, “In vitro and in vivo evaluation of select kahalalide F analogs with antitumor and antifungal activities” (Bioorg Med Chem, 2011).
In brackets after ≈: the same amount, converted by molar mass. Activity calls are given as the source filed them. The rule behind the calls is not given here.

Key:
NCI-H460 = assay: Cytotoxicity against human NCI-H460 cells assessed as cell growth at 80 uM by sulforhodamine B assay relative to control; assay type: functional; conditions: read-out: Activity
SNB-75 = assay: Cytotoxicity against human SNB75 cells by sulforhodamine B assay; assay type: functional
How it was run: (§1)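 NCI Developmental Therapeutics Program 60-cell-line human tumor panel screen, run at NCI. A single-concentration pre-screen was followed by a five-concentration dose-response in 10-fold steps. GI50 is the concentration that reduces growth of treated cells to half that of untreated control cells. TGI is the concentration that completely halts growth.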

TK-10 = assay: Cytotoxicity against human TK10 cells assessed as cell growth at 800 nM by sulforhodamine B assay relative to control; assay type: functional; conditions: read-out: Activity
786-0 [1] = assay: Cytotoxicity against human 786-0 cells assessed as cell growth at 80 uM by sulforhodamine B assay relative to control; assay type: functional; conditions: read-out: Activity
How it was run: (§2)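 Run at NCI in the DTP 60-cell-line human tumor panel by standard procedure. Compounds were first screened at a single concentration, then tested at five tenfold-spaced concentrations. GI50 is the concentration reducing treated-cell growth to half that of untreated controls; TGI is the concentration completely halting growth.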

HL-60(TB) = assay: Cytotoxicity against human HL-60(TB) cells assessed as cell growth at 8 nM by sulforhodamine B assay relative to control; assay type: functional; conditions: read-out: Activity
HCT-116 [2] = assay: Cytotoxicity against human HCT116 cells assessed as cell growth at 8 uM by sulforhodamine B assay relative to control; assay type: functional; conditions: read-out: Activity
SN12C [3] = assay: Cytotoxicity against human SN12C cells assessed as cell growth at 8 uM by sulforhodamine B assay relative to control; assay type: functional; conditions: read-out: Activity
OVCAR-8 [4] = assay: Cytotoxicity against human OVCAR8 cells assessed as cell growth at 8 nM by sulforhodamine B assay relative to control; assay type: functional; conditions: read-out: Activity
DU-145 = assay: Cytotoxicity against human DU145 cells assessed as cell growth at 800 nM by sulforhodamine B assay relative to control; assay type: functional; conditions: read-out: Activity
OVCAR-3 [5] = assay: Cytotoxicity against human OVCAR3 cells assessed as cell growth at 80 uM by sulforhodamine B assay relative to control; assay type: functional; conditions: read-out: Activity
RPMI-8226 = assay: Cytotoxicity against human RPMI8226 cells assessed as cell growth at 8 nM by sulforhodamine B assay relative to control; assay type: functional; conditions: read-out: Activity
OVCAR-3 [6] = assay: Cytotoxicity against human OVCAR3 cells by sulforhodamine B assay; assay type: functional; how it was run: as §1
BT-549 = assay: Cytotoxicity against human BT549 cells assessed as cell growth at 8 nM by sulforhodamine B assay relative to control; assay type: functional; conditions: read-out: Activity; how it was run: as §2
RXF 393 = assay: Cytotoxicity against human RXF393 cells assessed as cell growth at 80 uM by sulforhodamine B assay relative to control; assay type: functional; conditions: read-out: Activity
Malme-3M = assay: Cytotoxicity against human MALME-3M cells assessed as cell growth at 800 nM by sulforhodamine B assay relative to control; assay type: functional; conditions: read-out: Activity
U-251 = assay: Cytotoxicity against human U251 cells assessed as cell growth at 80 uM by sulforhodamine B assay relative to control; assay type: functional; conditions: read-out: Activity
UACC-257 = assay: Cytotoxicity against human UACC257 cells assessed as cell growth at 80 nM by sulforhodamine B assay relative to control; assay type: functional; conditions: read-out: Activity
NCI-H226 = assay: Cytotoxicity against human NCI-H226 cells assessed as cell growth at 800 nM by sulforhodamine B assay relative to control; assay type: functional; conditions: read-out: Activity
NCI-H23 = assay: Cytotoxicity against human NCI-H23 cells assessed as cell growth at 80 uM by sulforhodamine B assay relative to control; assay type: functional; conditions: read-out: Activity
MOLT-4 = assay: Cytotoxicity against human MOLT4 cells assessed as cell growth at 80 uM by sulforhodamine B assay relative to control; assay type: functional; conditions: read-out: Activity
786-0 [7] = assay: Cytotoxicity against human 786-0 cells assessed as cell growth at 800 nM by sulforhodamine B assay relative to control; assay type: functional; conditions: read-out: Activity; how it was run: as §2
COLO 205 = assay: Cytotoxicity against human COLO205 cells assessed as cell growth at 8 uM by sulforhodamine B assay relative to control; assay type: functional; conditions: read-out: Activity; how it was run: as §2
HCT-116 [8] = assay: Cytotoxicity against human HCT116 cells assessed as cell growth at 80 uM by sulforhodamine B assay relative to control; assay type: functional; conditions: read-out: Activity
Aspergillus fumigatus = assay: Antimicrobial activity against Aspergillus fumigatus ATCC 90906 by CLSI method; assay type: functional, organism-based
Escherichia coli = assay: Antimicrobial activity against Escherichia coli ATCC 35218 by CLSI method; assay type: functional, organism-based
Hs-578T [9] = assay: Cytotoxicity against human Hs578T cells assessed as cell growth at 800 nM by sulforhodamine B assay relative to control; assay type: functional; conditions: read-out: Activity
KM12 = assay: Cytotoxicity against human KM12 cells assessed as cell growth at 800 nM by sulforhodamine B assay relative to control; assay type: functional; conditions: read-out: Activity
Fusarium sp. = assay: Antimicrobial activity against Fusarium sp. by CLSI method; assay type: functional, organism-based
EKVX = assay: Cytotoxicity against human EKVX cells assessed as cell growth at 80 uM by sulforhodamine B assay relative to control; assay type: functional; conditions: read-out: Activity
NCI-H322M = assay: Cytotoxicity against human NCI-H322M cells assessed as cell growth at 800 nM by sulforhodamine B assay relative to control; assay type: functional; conditions: read-out: Activity
HOP-62 = assay: Cytotoxicity against human HOP62 cells assessed as cell growth at 800 nM by sulforhodamine B assay relative to control; assay type: functional; conditions: read-out: Activity
OVCAR-8 [10] = assay: Cytotoxicity against human OVCAR8 cells assessed as cell growth at 800 nM by sulforhodamine B assay relative to control; assay type: functional; conditions: read-out: Activity
Hs-578T [11] = assay: Cytotoxicity against human Hs578T cells by sulforhodamine B assay; assay type: functional; how it was run: as §1
SN12C [12] = assay: Cytotoxicity against human SN12C cells assessed as cell growth at 80 nM by sulforhodamine B assay relative to control; assay type: functional; conditions: read-out: Activity
SK-MEL-5 = assay: Cytotoxicity against human SK-MEL-5 cells by sulforhodamine B assay; assay type: functional; how it was run: as §1
NCI-H522 = assay: Cytotoxicity against human NCI-H522 cells assessed as cell growth at 80 nM by sulforhodamine B assay relative to control; assay type: functional; conditions: read-out: Activity
SW-620 = assay: Cytotoxicity against human SW620 cells by sulforhodamine B assay; assay type: functional; how it was run: as §1
UO-31 = assay: Cytotoxicity against human UO31 cells assessed as cell growth at 80 uM by sulforhodamine B assay relative to control; assay type: functional; conditions: read-out: Activity
NCI/ADR-RES = assay: Cytotoxicity against human NCI/ADR-RES cells assessed as cell growth at 80 nM by sulforhodamine B assay relative to control; assay type: functional; conditions: read-out: Activity
MDA-MB-231 = assay: Cytotoxicity against human MDA-MB-231 cells assessed as cell growth at 80 nM by sulforhodamine B assay relative to control; assay type: functional; conditions: read-out: Activity
MCF7 = assay: Cytotoxicity against human MCF7 cells assessed as cell growth at 80 nM by sulforhodamine B assay relative to control; assay type: functional; conditions: read-out: Activity

## C/C=C1\NC(=O)[C@H](Cc2ccccc2)NC(=O)[C@@H](C(C)C)NC(=O)[C@@H]([C@@H](C)CC)NC(=O)[C@H](NC(=O)[C@H](NC(=O)[C@H](CCCNCc2ccc(N3CCOCC3)cc2)NC(=O)[C@H]2CCCN2C(=O)[C@H](NC(=O)[C@@H](NC(=O)[C@@H](NC(=O)[C@H](NC(=O)CCCC(C)C)C(C)C)[C@@H](C)O)C(C)C)C(C)C)[C@@H](C)CC)[C@@H](C)OC(=O)[C@H](C(C)C)NC1=O
NCI-H460
  growth at 80 µM: 2%
SNB-75; read-out: GI50
  GI50: 808 nM
SNB-75; read-out: TGI
  TGI: 1900 nM
SNB-75; read-out: pGI50 (converted)
  GI50: 813 nM
SNB-75; read-out: pTGI (converted)
  TGI: 1910 nM
TK-10
  growth at 0.8 µM: 104%
786-0 [1]
  growth at 80 µM: -66%
HL-60(TB)
  growth at 0.008 µM: 94%
HCT-116 [2]
  growth at 8 µM: -66%
SN12C [3]
  growth at 8 µM: -47%
OVCAR-8 [4]
  growth at 0.008 µM: 99%
DU-145
  growth at 0.8 µM: -77%
OVCAR-3 [5]
  growth at 80 µM: -50%
RPMI-8226
  growth at 0.008 µM: 111%
OVCAR-3 [6]
  GI50: 617 nM
OVCAR-3 [6]; read-out: pTGI (converted)
  TGI: 1860 nM
BT-549
  growth at 0.008 µM: 106%
RXF 393
  growth at 80 µM: -27%
Malme-3M
  growth at 0.8 µM: 117%
U-251
  growth at 80 µM: -61%
UACC-257
  growth at 0.08 µM: 103%
NCI-H226
  growth at 0.8 µM: 104%
NCI-H23
  growth at 80 µM: -85%
MOLT-4
  growth at 80 µM: 7%
786-0 [7]
  growth at 0.8 µM: 101%
COLO 205
  growth at 8 µM: -73%
HCT-116 [8]
  growth at 80 µM: -58%
Aspergillus fumigatus
  IC50: 5000 nM
  MFC: 20 µM (≈ 33.1 µg/mL)
  MIC: 10 µM (≈ 16.5 µg/mL)
Escherichia coli
  Activity: inactive
Hs-578T [9]
  growth at 0.8 µM: 36%
KM12
  growth at 0.8 µM: -15%
Fusarium sp.
  Activity: Active
EKVX
  growth at 80 µM: -46%
NCI-H322M
  growth at 0.8 µM: -76%
HOP-62
  growth at 0.8 µM: 95%
OVCAR-8 [10]
  growth at 0.8 µM: 96%
Hs-578T [11]
  LC50: > 75900 nM
Hs-578T [11]; read-out: GI50
  GI50: 453 nM
Hs-578T [11]; read-out: TGI
  TGI: 444 nM
Hs-578T [11]; read-out: pGI50 (converted)
  GI50: 457 nM
Hs-578T [11]; read-out: pTGI (converted)
  TGI: 2040 nM
SN12C [12]
  growth at 0.08 µM: 91%
SK-MEL-5
  GI50: 1230 nM
  LC50: 4070 nM
SK-MEL-5; read-out: pTGI (converted)
  TGI: 2240 nM
NCI-H522
  growth at 0.08 µM: 99%
SW-620
  GI50: 1050 nM
SW-620; read-out: pTGI (converted)
  TGI: 2040 nM
UO-31
  growth at 80 µM: -28%
NCI/ADR-RES
  growth at 0.08 µM: 82%
MDA-MB-231
  growth at 0.08 µM: 97%
MCF7
  growth at 0.08 µM: 107%
